In ChEMBL document CHEMBL4177580, “New 5-HT1A, 5HT2A and 5HT2C receptor ligands containing a picolinic nucleus: Synthesis, in vitro and in vivo pharmacological evaluation” (Bioorg Med Chem, 2017):

Key:
Mus musculus = experiment: Toxicity in Swiss albino mouse assessed as effect on motor coordination at 3.75 to 15 mg/kg, ip dosed 60 mins before test by Chimney test; assay type: organism-based; conditions: in vivo, 1 h
Outline: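 Chimney test in male Swiss mice after i.p. dosing 60 min earlier: impairment defined as failure to climb backwards up a tube (3 cm inner diameter, 25 cm long) within 60 s. Animals pre-trained once daily for 3 days. One-way ANOVA with Dunnett's.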

[1] = molecular target: T1, Adrenergic receptor alpha-1 (Rattus norvegicus, UniProt P15823+P23944+P43140); experiment: Displacement of [3H]prazosin from adrenergic alpha1 receptor in rat cerebral cortex
T1 sequence (P15823 whole entry): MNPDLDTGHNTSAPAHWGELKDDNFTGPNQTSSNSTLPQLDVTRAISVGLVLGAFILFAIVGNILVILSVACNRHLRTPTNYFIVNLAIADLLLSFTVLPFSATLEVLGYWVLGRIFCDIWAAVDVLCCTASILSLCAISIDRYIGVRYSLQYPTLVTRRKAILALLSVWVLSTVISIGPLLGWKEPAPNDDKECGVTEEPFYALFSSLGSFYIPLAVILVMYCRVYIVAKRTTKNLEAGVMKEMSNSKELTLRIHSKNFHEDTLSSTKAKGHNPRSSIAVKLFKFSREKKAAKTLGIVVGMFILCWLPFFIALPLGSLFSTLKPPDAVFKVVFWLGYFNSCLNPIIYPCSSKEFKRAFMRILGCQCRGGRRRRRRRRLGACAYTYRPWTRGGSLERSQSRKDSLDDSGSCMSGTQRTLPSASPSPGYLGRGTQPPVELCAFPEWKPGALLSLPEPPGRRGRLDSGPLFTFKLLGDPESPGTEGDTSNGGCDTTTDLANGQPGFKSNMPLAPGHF
T1 sequence (P23944 whole entry): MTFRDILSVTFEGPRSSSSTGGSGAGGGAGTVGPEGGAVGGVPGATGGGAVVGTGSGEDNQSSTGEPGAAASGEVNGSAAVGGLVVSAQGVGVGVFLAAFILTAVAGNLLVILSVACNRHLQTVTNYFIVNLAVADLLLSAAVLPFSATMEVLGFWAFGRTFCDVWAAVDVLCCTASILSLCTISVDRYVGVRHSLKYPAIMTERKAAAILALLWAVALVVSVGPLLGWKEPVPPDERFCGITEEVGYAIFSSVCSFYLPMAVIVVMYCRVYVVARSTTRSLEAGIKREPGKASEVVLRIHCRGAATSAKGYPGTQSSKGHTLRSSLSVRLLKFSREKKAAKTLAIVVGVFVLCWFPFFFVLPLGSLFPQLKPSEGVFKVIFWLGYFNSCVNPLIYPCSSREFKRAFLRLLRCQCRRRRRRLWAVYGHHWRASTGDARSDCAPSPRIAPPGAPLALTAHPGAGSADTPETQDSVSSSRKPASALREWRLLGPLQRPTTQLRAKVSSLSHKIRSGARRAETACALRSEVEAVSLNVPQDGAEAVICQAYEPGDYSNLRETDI
T1 sequence (P43140 whole entry): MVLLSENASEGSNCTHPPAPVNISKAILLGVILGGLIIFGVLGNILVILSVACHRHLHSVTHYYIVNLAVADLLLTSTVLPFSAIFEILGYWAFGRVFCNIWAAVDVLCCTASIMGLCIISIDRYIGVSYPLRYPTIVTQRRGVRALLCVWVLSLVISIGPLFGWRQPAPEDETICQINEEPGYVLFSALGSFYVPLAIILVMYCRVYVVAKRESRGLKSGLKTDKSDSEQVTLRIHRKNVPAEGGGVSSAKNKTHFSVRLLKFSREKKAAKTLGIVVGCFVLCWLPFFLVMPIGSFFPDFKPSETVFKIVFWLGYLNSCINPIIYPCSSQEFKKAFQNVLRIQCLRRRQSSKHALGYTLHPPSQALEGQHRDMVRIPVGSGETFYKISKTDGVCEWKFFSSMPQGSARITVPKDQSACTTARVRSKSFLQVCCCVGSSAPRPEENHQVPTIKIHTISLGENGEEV

Rattus norvegicus = experiment: In-vivo 5-HT1A receptor antagonist activity in Wistar rat assessed as reduction in 8-OH-DPAT-stimulated induction of lower lip retraction by measuring lower lip retraction score at 30 mg/kg, ip dosed 15 mins before test (reference value: 2.875 +/- 0.08183)

Ki [1]: 31 nM
Compound: O=C(NCCN1CCN(c2ccc(Cl)c(Cl)c2)CC1)c1ccccn1
Activity (Mus musculus): Non-Toxic | Activity_index (Rattus norvegicus): 2.3
